Compound activity: PubChem, several laboratories
Compounds with a hit are over-represented: about 1.7% of the library has one in this group of screens.
PfGluPho inh: PfG6PD (Plasmodium falciparum) enzyme inhibition | PfGluPho enzyme, NADPH resazurin-diaphorase fluorescence | hit rate 0.78% among 350,000 | inhibition, % at 20 µM;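 active = inhibition reaching at least a set limit at 20 µM in the primary screen, cut at about 59% in these data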;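 also: 0% = DMSO wells with substrate and 100% = DMSO wells lacking glucose-6-phosphate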
Beta2AR agonist: agonists of human beta-2 adrenergic receptor inducing internalization; P07550; Am2.2-beta2AR cells, FAP receptor internalization, flow cytometry; response, % (concentration not given with the values); hit rate 0.43% among 340,000;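 active = response above a set limit, near 3 SD of response in nonfluorescent compounds, cut at about 42% in these data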
CXCR6 block: CXCR6 (human) receptor inhibition; O00574; CHO-K1 PathHunter CXCR6 beta-arrestin, luminescence; inhibition, % at 20 µM; hit rate 0.36% among 360,000; AID 602244; in the data active = inhibition above about 34%, passing the limit was not always enough;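 also: antagonist mode with CXCL16 agonist at 10 nM final; 0% = 10 nM CXCL16 with DMSO and 100% = unstimulated wells without agonist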
Target sequence (O00574 whole entry, looked up): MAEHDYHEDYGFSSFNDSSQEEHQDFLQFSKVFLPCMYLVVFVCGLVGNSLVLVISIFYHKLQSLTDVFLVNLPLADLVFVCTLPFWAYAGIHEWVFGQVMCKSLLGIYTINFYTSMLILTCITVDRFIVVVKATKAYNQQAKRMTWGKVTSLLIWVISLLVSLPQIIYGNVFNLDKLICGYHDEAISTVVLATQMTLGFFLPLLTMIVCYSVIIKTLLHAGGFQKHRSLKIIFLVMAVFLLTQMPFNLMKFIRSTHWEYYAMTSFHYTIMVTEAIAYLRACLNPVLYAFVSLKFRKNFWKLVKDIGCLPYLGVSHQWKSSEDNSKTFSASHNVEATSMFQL
APJ ag: agonists of human APJ apelin receptor; CHO-K1 APJ PathHunter beta-arrestin, luminescence; 0% DMSO wells, 100% apelin; hit rate 0.11% among 330,000; AID 2520; P35414; activation, % at 20 µM;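 active = activation more than six SD over the plate average, tested at 20 µM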;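 also: 0% = DMSO alone and 100% = apelin-13 at 10 nM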
Target sequence (P35414 whole entry, looked up): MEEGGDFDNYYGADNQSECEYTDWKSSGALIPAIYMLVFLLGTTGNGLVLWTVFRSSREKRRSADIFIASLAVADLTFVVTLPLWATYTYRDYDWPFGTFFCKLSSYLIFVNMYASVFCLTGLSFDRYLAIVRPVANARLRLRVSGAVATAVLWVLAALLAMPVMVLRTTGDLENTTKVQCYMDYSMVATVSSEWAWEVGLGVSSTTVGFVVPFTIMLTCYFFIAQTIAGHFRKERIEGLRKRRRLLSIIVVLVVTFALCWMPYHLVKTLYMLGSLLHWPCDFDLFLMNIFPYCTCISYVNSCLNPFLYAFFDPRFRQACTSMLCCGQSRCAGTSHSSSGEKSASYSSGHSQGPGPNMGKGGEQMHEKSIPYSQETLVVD
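system = engineered CHO-K1 APJ arrestin reporter cells | input = 1000 cells per well | timing = overnight seeding, 90 min compound at 25 °C, 1 h detection | measured by = enzyme-fragment complementation luminescence | read-out = beta-arrestin recruitment to APJ as agonist activity, luminescent signal | control set = negative DMSO alone, positive Apelin-13 at 10 nM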
APJ antag: antagonists of human APJ apelin receptor; hit rate 0.32% among 330,000; P35414; CHO-K1 APJ beta-arrestin complementation, luminescence; inhibition, % at 20 µM; AID 2521;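 active = inhibition above about 40% at 20 µM, limit read from the data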;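 also: cells challenged with 10 nM apelin-13 agonist together with compound; plate controls were apelin-13 plus DMSO wells for no effect and DMSO wells lacking apelin-13 for full effect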
CCR6 antagonist: antagonists of human CCR6 receptor; hit rate 0.49% among 340,000; inhibition, % at 20 µM; CHO-K1 CCR6 PathHunter beta-arrestin, luminescence, CCL20-stimulated; P51684;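 active = compounds whose inhibition of the agonist-driven luminescence signal at 20 µM reaches about 50%, limit read from the data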;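 also: cells stimulated with CCL20 at 14 nM final; plate controls were DMSO with CCL20 for no effect and DMSO without agonist for full effect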
PfG6PD confirm: confirmation of Plasmodium falciparum G6PD inhibitors; inhibition, % at 20 µM; recombinant PfGluPho, NADPH-diaphorase-resazurin fluorescence; AID 504753; shares compounds with PfGluPho inh; hit rate 34% among 2,400;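 active = inhibition of at least 50% at 20 µM in any single replicate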;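 also: 0% = DMSO with substrate and 100% = DMSO lacking glucose-6-phosphate substrate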
Diaphorase 10uM: counter-screen for P. falciparum G6PD inhibitors: diaphorase inhibitors, oxidizers. shares compounds with PfGluPho inh. diaphorase-coupled resazurin reduction, fluorescence, NADPH 10 uM. inhibition, % at 20 µM. hit rate 39% among 820;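 active = average inhibition reaching 50% or more with the compound at 20 µM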;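 also: resorufin red fluorescence formed as diaphorase reduces resazurin using NADPH; 0% = DMSO with enzyme and 100% = DMSO without enzyme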
Diaph ctr 30uM: inhibits diaphorase or oxidizes, flagging false PfG6PD hits | hit rate 29% among 820 | Diaphorase/resazurin coupled assay, resorufin fluorescence, 30 uM NADPH | AID 504863 | inhibition, % at 20 µM | shares compounds with PfGluPho inh;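 active = inhibition averaging 50% or more, tested at 20 µM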;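 also: 0% = DMSO with enzyme and 100% = DMSO wells lacking diaphorase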
Numbers without * were called inactive; . = not tested or not shown; ! = a repeat was not active.

SMILES	PfGluPho inh	Beta2AR agonist	CXCR6 block	APJ ag	APJ antag	CCR6 antagonist	PfG6PD confirm	others
CSCCC(C(=O)Nc1c(C)cccc1C)N(Cc1ccccc1)Cc1ccccc1 (stereo unspecified)	.	.	4.0	.	.	.	.
CCOc1ccccc1NC(=O)CCCc1nc2ccccc2c(=O)[nH]1	67.1*	-0.9	1.8	-4.2	6.7	-0.4	53.0*	Diaphorase 10uM=38.6;Diaph ctr 30uM=36.1
Cc1ccc(S(=O)(=O)NNC(=O)C(=O)NNS(=O)(=O)c2ccc(C)cc2)cc1	-18.9	-0.6	-2.8	-3.6	-3.3	-4.4	.
Cc1cc(C)c2[nH]c(C(=O)Nc3ccc4c(c3)OCO4)cc2c1	60.6*	8.6	-9.9	1.7	-5.1	17.0	2.5
C[C@@H]1CN([C@H](C)CO)C(=O)CCCn2nncc2CO[C@@H]1CN(C)S(=O)(=O)c1ccccc1C#N	-4.4	.	7.6	.	.	.	.
O=C(c1ccccc1)c1ccc(C(=O)N2CCN(c3ccc(O)cc3)CC2)cc1	61.0*	-2.9	-8.2	2.1	0.5	-0.4	7.2
O=c1c2ccccc2c(-c2cccc(C(F)(F)F)c2)nn1-c1ccccc1	16.3	4.4	13.7	1.3	11.1	25.9	.
C/C(=N\Nc1nc2ccccc2[nH]1)c1ccc(C)o1	21.7	-4.3	-14.6	-0.1	-15.0	6.2	.
O=C1C(=O)c2c(ccc3ccccc23)-c2ccccc21	62.0*	8.7	-13.0	.	.	4.3	16.8
O=c1n(Cc2ccccc2)c(O)c2n1Cc1ccccc1N=C2c1ccc(C(F)(F)F)cc1	.	.	0.6	.	.	.	.
Cc1onc(-c2ccccc2)c1C(=O)OCC(=O)NC(=O)c1ccccc1	-2.1	-2.5	-11.8	-0.5	10.7	6.9	.
CCc1ccccc1NC(=S)Nn1cnnc1	.	3.6	-0.2	-10.0	20.6	.	.
O=C(Nc1ccccc1C(=O)O)c1ccc2ccccc2n1	73.7*	5.6	0.9	-1.6	-0.2	-24.8	70.4*	Diaphorase 10uM=58.9*;Diaph ctr 30uM=67.6*
COc1cc(C(O)c2nc(-c3cccc(C(C)C)c3)cs2)ccc1F (stereo unspecified)	.	.	-12.4	.	.	.	.
Cc1ccc(NC(=S)N2CCC(C(=O)c3ccc(F)cc3)CC2)cc1C	8.7	-3.8	-9.7	.	.	16.4	.
C/C(=N\Nc1nc2ccccc2[nH]1)c1ccc(Cl)s1	76.6*	-2.0	6.3	3.2	-22.3	16.2	15.0
CC(=O)N(/N=C/c1cccc(C)c1)c1nc(-c2ccc(Br)cc2)cs1	-11.3	-0.2	4.2	10.8	-2.9	16.5	.
COc1ccc(/C=C/C(=O)NNC(=O)c2cc(C)oc2C)cc1	-18.1	-2.5	-5.8	14.4	19.7	10.1	.
S=c1cnc2ccccc2[nH]1	64.0*	-10.2	-12.1	-5.1	5.4	-3.9	3.9
N=c1n(CC(=O)c2cccc([N+](=O)[O-])c2)c2ccccc2n1Cc1ccccc1	19.6	-3.9	-6.0	1.2	-21.0	-2.1	.
COc1ccc(OCC(=O)Nc2ccc(S(=O)(=O)N3CCCCCC3)cc2)cc1	-14.8	9.5	2.0	2.0	-27.2	26.8	.
CCN1CCN(C(=S)c2ccc(Cl)c(Cl)c2)CC1	59.4*	-0.9	-3.7	-3.1	3.0	4.6	55.4*	Diaphorase 10uM=24.3;Diaph ctr 30uM=-16.1
O=C(Nc1ccc(N2CCOCC2)c(Cl)c1)c1ccc2c(c1)OCCO2	82.7*	3.4	-6.3	-0.4	-6.4	2.8	43.9
Cc1ccc(-c2nnc(COc3cccc(-n4cnnn4)c3)o2)cc1	3.8	-12.5	2.2	-3.3	-7.7	2.0	.
C=CCn1c2ccccc2c(=O)c2cc(C#CC[C@@H](C)O)ccc21	67.2*	12.7	5.5	1.2	12.0	14.9	41.2
SMILES	PfGluPho inh	Beta2AR agonist	CXCR6 block	APJ ag	APJ antag	CCR6 antagonist	PfG6PD confirm	others
S=C(Nc1ccc(Cl)cc1Cl)Nn1cnnc1	46.9	-3.9	7.9	-4.0	25.4	10.3	-24.2
CCOC(=O)N1CCN(C(=O)C[C@@H]2C[C@@]3(C(=O)OCC)CCC=C3N(Cc3ccccc3)C2=O)CC1	.	.	-7.0	.	.	.	.
CC(C)Oc1ccc(S(=O)(=O)N2CCOCC2)cc1NC(=O)CC1CC2CCC1C2 (stereo unspecified)	-2.4	.	-3.5	.	.	.	.
O=C(Nc1ccc(Nc2ccccc2)cc1)c1ccc(Cl)cc1	21.3	1.3	-0.6	0.1	2.2	-0.3	.
Cc1cccc(NC(=O)CSc2nnc(-c3ccco3)c(-c3ccco3)n2)c1C	61.2*	-3.2	7.1	0.3	2.5	14.8	10.8
CCOc1ccccc1C(=O)Nc1cc(Cl)ccc1O	67.0*	6.6	-2.4	-2.3	12.7	-2.8	-9.0
Cc1ccc(-c2cccc(-c3cc(=O)oc4ccc(C(C)(C)C)cc34)c2)cc1	7.0	-3.1	-5.2	.	.	21.0	.
O=C(c1ccc(N2CCN(C(=O)c3ccccc3)CC2)cc1)c1cccc(F)c1	-1.1	-14.2	-10.1	2.1	8.2	4.0	.
O=C(CCC(=O)N1CCCC1)N1CCCC1	5.4	2.5	-1.4	-1.7	3.0	-10.0	.
CCCc1ccc(C(O)c2ncc(-c3cccc(C)c3)[nH]2)cc1 (stereo unspecified)	.	.	-1.8	.	.	.	.
CCN(CC)S(=O)(=O)c1cccc2cccnc12	-3.2	-0.3	-6.9	-0.4	1.6	-9.7	.
Cc1ccc(NC(=O)CN(C)C(=O)C(Sc2ccccc2)c2ccccc2)cc1 (stereo unspecified)	3.3	6.6	1.5	-1.4	-4.9	3.0	.
COc1cc(C(=O)NNC(=O)c2cc(S(=O)(=O)N(C)C)ccc2N2CCCC2)cc(OC)c1OC	-22.4	-6.7	-3.4	-4.8	19.2	7.2	.
CN(C1CCCCC1)S(=O)(=O)c1ccc(S(=O)(=O)N2CCCC2)cc1	2.6	-10.7	-0.6	-3.2	8.2	-6.0	.
Cc1ccc(S(=O)(=O)Nc2c(O)ccc3ccccc23)cc1	80.9*	-3.3	-11.7	7.4	-22.2	0.2	46.9
CCCCNc1c(-c2cccc(-c3ccc(OC)cc3)c2)nc2cc(C)ccn12	28.7	25.5	4.7	7.3	-27.9	-13.6	.
COc1ccc(-c2csc(NC(=O)COC(=O)c3ccco3)n2)cc1	59.9*	-1.2	0.9	-1.2	-9.0	2.0	15.9
Cn1cc(C(CO)Cc2ccccc2)c2ccccc21 (stereo unspecified)	87.5*	6.9	-3.5	-4.5	5.7	-3.4	39.6
O=[N+]([O-])c1ccc(SCCc2ccncc2)cc1	68.3*!	-5.4	-18.1	3.7	-9.0	4.0	13.2
CN(C)CCN(C(=O)c1ccc2c(c1)OCCO2)c1nc2c(Cl)cccc2s1	-6.5	2.1	7.0	-6.2	-11.7	-4.4	.
